# Reference: ChEMBL document CHEMBL4837200, “Discovery of Orally Bioavailable Purine-Based Inhibitors of the Low-Molecular-Weight Protein Tyrosine Phosphatase” (J Med Chem, 2021)
# Active and inactive are the calls of the source. No cut-off for these calls is given here.
# Key:
# [1] = AUC in C57BL/6 mouse at 10 mg/kg, po measured upto 24 hrs by LC-MS/MS analysis; type: ADME, organism-based; set-up: route oral, dose 10 mg/kg, time <=24; conditions: in vivo
# [2] = Cmax in C57BL/6 mouse at 10 mg/kg, po measured upto 24 hrs by LC-MS/MS analysis; type: ADME, organism-based; set-up: route oral, dose 10 mg/kg, time <=24; conditions: in vivo
# [3] = Oral bioavailability in C57BL/6 mouse at 10 mg/kg measured upto 24 hrs by LC-MS/MS analysis; type: ADME, organism-based; conditions: in vivo
# [4] = Half life in C57BL/6 mouse at 10 mg/kg, po measured upto 24 hrs by LC-MS/MS analysis; type: ADME, organism-based; conditions: in vivo
# [5] = molecular target: T1, Low molecular weight phosphotyrosine protein phosphatase (Homo sapiens) (UniProt P24666); assay: Uncompetitive inhibition of recombinant human LMPTP-A using OMFP as substrate by Lineweaver-Burk plot analysis
# T1 sequence (whole entry): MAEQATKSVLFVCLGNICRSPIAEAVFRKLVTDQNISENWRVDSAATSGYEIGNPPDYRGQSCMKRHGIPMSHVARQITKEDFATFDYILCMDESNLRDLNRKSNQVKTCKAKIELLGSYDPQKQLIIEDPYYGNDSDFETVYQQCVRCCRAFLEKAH
# Summary of the method: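 Recombinant human LMPTP-A at 20 nM acting on increasing OMFP concentrations with increasing inhibitor concentrations. Buffer was 50 mM Bis-Tris pH 6.0, 1 mM DTT, 0.01% Triton X-100 at 37°C. Fluorescence read continuously (ex 485/em 525 nm). Rates fitted to Michaelis-Menten and mixed-model inhibition equations and shown as Lineweaver-Burk plots. 3 independent experiments in triplicate.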
# [6] = Volume of distribution in C57BL/6 mouse at 2 mg/kg, iv measured upto 24 hrs by LC-MS/MS analysis; type: ADME, organism-based; conditions: in vivo
# [7] = molecular target: T2, Low molecular weight phosphotyrosine protein phosphatase (Homo sapiens, UniProt P24666); assay: Inhibition of recombinant human LMPTP-A using OMFP or pNPP as substrate by fluorescence assay
# T2 sequence (P24666 whole entry): T1 sequence (whole entry)
# Summary of the method: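 Recombinant human LMPTP-A in 50 mM Bis-Tris pH 6.0, 1 mM DTT, 0.01% Triton X-100, 37°C. With OMFP, fluorescence followed continuously (ex 485/em 525 nm). With pNPP, reaction stopped with 2 volumes 1 M NaOH and absorbance read at 405 nm. IC50 from inhibitor concentration vs % enzyme activity plots; n=4 unless otherwise noted.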
# [8] = tested on: Mus musculus; assay: Reversal of high fat diet induced diabetes in B6 mouse assessed as increase in insulin-stimulated AKT Thr308 phosphorylation in liver at 30 mg/kg/day, po administered for 2 weeks by Western blotting analysis; type: functional, organism-based
# Summary of the method: (§1)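 Male C57BL/6 littermates fed 60 kcal% fat chow for 3 months from 1-2 months of age; DIO mice ≥35 g given HFD containing 0.03% w/w compound (about 30 mg/kg/day) or HFD alone for 2 weeks. HFD n=8; treated n=9.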
# [9] = Microsomal stability in human liver microsomes assessed as parent compound remaining measured after 1 hr; type: ADME, Microsome; conditions: read-out: Stabilty
# [10] = molecular target: T1, Low molecular weight phosphotyrosine protein phosphatase (Homo sapiens); assay: Inhibition of LMPTP in human HepG2 cells assessed as increase in insulin-stimulated AKT Thr308 phosphorylation at 500 nM preincubated overnight followed by insulin stimulation for 5 mins by Western blotting analysis; type: cell-based
# Summary of the method: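 HepG2 cells grown in EMEM with 10% FBS plus penicillin/streptomycin. Serum-starved (0.1% FBS) overnight with DMSO or 500 nM compound, then stimulated with 10 nM bovine insulin for 5 min at 37°C with compound still present. Lysates probed by Western blot for pAKT Thr308, normalized to total AKT or GAPDH. 8 independent experiments.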
# [11] = Plasma protein binding in mouse; type: ADME, cell-free
# [12] = tested on: Mus musculus; assay: Reversal of high fat diet induced diabetes in B6 mouse assessed as increase in insulin-stimulated IR tyrosine phosphorylation in liver at 30 mg/kg/day, po administered for 2 weeks by ELISA; type: functional, organism-based; summary of the method: as §1
# [13] = tested on: Mus musculus; assay: Reversal of high fat diet induced diabetes in B6 mouse assessed as decrease in fasting insulin levels at 30 mg/kg/day, po administered for 2 weeks by ELISA; type: functional, organism-based; summary of the method: as §1
# [14] = Plasma protein binding in human; type: ADME, cell-free
# [15] = Microsomal stability in mouse liver microsomes assessed as parent compound remaining measured after 1 hr; type: ADME, Microsome; conditions: read-out: Stabilty
# [16] = tested on: Mus musculus; assay: Reversal of high fat diet induced diabetes in B6 mouse assessed as improved glucose tolerance at 30 mg/kg/day, po administered for 2 weeks followed by 13 hrs fasting and measured by IPGTT; type: functional, organism-based; summary of the method: as §1
smiles,measurement,setting,value
Cc1ccccc1-c1nc2c(N)ncn(Cc3c(Cl)cccc3Cl)c-2n1,AUC,[1],312 ng·h/mL
same,Cmax,[2],134 ng/mL
same,F,[3],19%
same,t1/2,[4],1.35 h
same,inhibition,[5],Active
same,Vd,[6],2.75 L/kg
same,IC50,[7],20 nM
Nc1ncn(Cc2c(Cl)cccc2Cl)c2nc(-c3ccc(Cl)cc3)nc1-2,IC50,[7],288 nM
Nc1ncn(Cc2ccc(Cl)cc2Cl)c2ncnc1-2,IC50,[7],1020 nM
COc1ccccc1-c1nc2c(N)ncn(Cc3c(Cl)cccc3Cl)c-2n1,IC50,[7],106 nM
N#Cc1ccccc1-c1nc2c(N)ncn(Cc3c(Cl)cccc3Cl)c-2n1,IC50,[7],245 nM
Nc1ncn(Cc2ccccc2Cl)c2ncnc1-2,IC50,[7],1930 nM
Cc1ccccc1-c1nc2c(N)ncn(Cc3c(Cl)cncc3Cl)c-2n1,AUC,[1],38 ng·h/mL
same,Cmax,[2],17 ng/mL
same,F,[3],3%
same,t1/2,[4],1.55 h
same,Vd,[6],4.04 L/kg
same,IC50,[7],6 nM
Nc1ncn(Cc2c(Cl)cccc2Cl)c2nc(-c3cccc(F)c3)nc1-2,IC50,[7],239 nM
Cc1cccc(-c2nc3c(N)ncn(Cc4c(Cl)cccc4Cl)c-3n2)c1,IC50,[7],87 nM
Cc1cccc(C)c1Cn1cnc(N)c2ncnc1-2,IC50,[7],3430 nM
Cc1ccc(-c2nc3c(N)ncn(Cc4c(Cl)cccc4Cl)c-3n2)cc1,IC50,[7],119 nM
Nc1ncn(Cc2cccc(Cl)c2)c2ncnc1-2,IC50,[7],18500 nM
Nc1ncn(Cc2ccc(Cl)cc2)c2ncnc1-2,IC50,[7],19400 nM
Cc1nc2c(N)ncn(Cc3c(Cl)cccc3Cl)c-2n1,IC50,[7],306 nM
Nc1ncn(Cc2c(Cl)cccc2Cl)c2nc(-c3ccccc3)nc1-2,IC50,[7],104 nM
Nc1ncn(Cc2c(Cl)cccc2Cl)c2ncnc1-2,AUC,[1],18544 ng·h/mL
same,Cmax,[2],5018 ng/mL
same,F,[3],66%
same,t1/2,[4],4.71 h
same,Vd,[6],3.01 L/kg
same,IC50,[7],239 nM
Nc1ncn(Cc2c(Cl)cccc2Cl)c2nc(-c3cccc(Cl)c3)nc1-2,IC50,[7],380 nM
Nc1ncn(Cc2c(Cl)cccc2Cl)c2nc(-c3ccccc3F)nc1-2,IC50,[7],147 nM
Nc1ncn(Cc2c(Cl)cccc2Cl)c2nc(-c3ccccc3Cl)nc1-2,IC50,[7],171 nM
Nc1ncn(Cc2c(Cl)cccc2Cl)c2nc(Cl)nc1-2,IC50,[7],27800 nM
Nc1ncn(Cc2c(Cl)cncc2Cl)c2ncnc1-2,AUC,[1],9501 ng·h/mL
same,Activity,[8],Active
same,Cmax,[2],8220 ng/mL
same,F,[3],100%
same,remaining at 1 h,[9],> 90%
same,t1/2,[4],0.71 h
same,inhibition,[10],Active
same,PPB,[11],89%
same,Activity,[12],Active
same,Activity,[13],Active
same,Vd,[6],0.81 L/kg
same,IC50,[7],83 nM
same,PPB,[14],88%
same,remaining at 1 h,[15],> 90%
same,Activity,[16],Active
Nc1ncn(Cc2c(Cl)cccc2Cl)c2nc(-c3ccc(F)cc3)nc1-2,IC50,[7],117 nM
Nc1ncn(Cc2c(Cl)cccc2Cl)c2nc(Br)nc1-2,IC50,[7],17600 nM
Nc1ncn(Cc2ccccc2)c2ncnc1-2 [3-BENZYLADENINE],IC50,[7],13600 nM
